Data taken from ChEMBL document CHEMBL1148725, “2,2,2-Trichloro-N-({2-[2-(dimethylamino)ethyl]-1,3-dioxo-2,3-dihydro-1H-benzo[de]isoquinolin- 5-yl}carbamoyl)acetamide (UNBS3157), a novel nonhematotoxic naphthalimide derivative with potent antitumor activity” (J Med Chem, 2007).

How the values were obtained:
[1] = tested on: Mus musculus; assay: Hematotoxicity in B6D2F1 mouse assessed as platelet count at 20 mg/kg, po; type: organism-based; design: dose 20 mg/kg, route oral; settings: in vivo
[2] = tested on: Mus musculus; assay: Hematotoxicity in B6D2F1 mouse assessed as platelet count at 10 mg/kg, po; type: organism-based; design: dose 10 mg/kg, route oral; settings: in vivo
[3] = tested on: Mus musculus; assay: Toxicity in B6D2F1 mouse at 40 mg/kg, ip; type: organism-based; design: dose 40 mg/kg, route intraperitoneal; settings: in vivo
[4] = tested on: Mus musculus; assay: Hematotoxicity in B6D2F1 mouse assessed as platelet count at 10 mg/kg, iv; type: organism-based; design: dose 10 mg/kg, route intravenous; settings: in vivo
[5] = tested on: Mus musculus; assay: Hematotoxicity in B6D2F1 mouse assessed as RBC count at 5 mg/kg, po; type: organism-based; design: dose 5 mg/kg, route oral; settings: in vivo
[6] = tested on: Mus musculus; assay: Hematotoxicity in B6D2F1 mouse assessed as WBC count at 5 mg/kg, iv; type: organism-based; design: dose 5 mg/kg, route intravenous; settings: in vivo
[7] = Toxicity in ip dosed B6D2F1 mouse; type: organism-based; settings: in vivo
How it was run: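 Acute MTD was set by a single i.p. dose to groups of three healthy female B6D2F1 mice, at 2.5, 5, 10, 20, 40, 80 and 160 mg/kg. The MTD is the dose just below the lowest dose that killed at least one mouse.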

[8] = Antitumor activity against mouse MXT-HI cells xenografted in B6D2F1 mouse at 20 mg/kg, ip relative to control; type: functional; settings: route intraperitoneal
How it was run: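 MXT-HI mammary adenocarcinoma grafted s.c. onto female B6D2F1 mice. Dosing i.p., five injections weekly for three weeks from day 14 post-graft. Nine mice per group. Tumour surface area measured, and survival expressed as %T/C, the ratio of treated to control median survival time.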

[9] = tested on: LoVo; assay: Antiproliferative activity against LoVo cells after 72 hrs by MTT assay; type: functional, cell-based, Homo sapiens; settings: lovo
How it was run: (§1)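 Cells cultured with each compound for three days; growth then read by the MTT colorimetric assay and reported as IC50 (µM).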

[10] = Antiproliferative activity against Hs683 cells after 72 hrs by MTT assay; type: functional, cell-based, Homo sapiens, Hs 683; settings: hs 683; how it was run: as §1
[11] = tested on: L1210; assay: Antitumor activity in L1210 cells xenografted B6D2F1 mouse at 20 mg/kg, ip relative to control; type: functional; settings: route intraperitoneal
How it was run: (§2)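 Mice grafted with L1210 leukaemia cells on day 0, then dosed i.p. four times weekly on days 1-4 and 8-11. Five mice per group. Outcome is %T/C, the median survival of treated over control. Kruskal-Wallis test followed by Dunn comparisons against control.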

[12] = tested on: MCF7; assay: Antiproliferative activity against MCF7 cells after 72 hrs by MTT assay; type: functional, cell-based, Homo sapiens; settings: Homo sapiens, MCF7, 72 h; how it was run: as §1
[13] = tested on: L1210; assay: Antitumor activity in L1210 cells xenografted B6D2F1 mouse at 5 mg/kg, ip relative to control; type: functional; settings: route intraperitoneal; how it was run: as §2
[14] = Antiproliferative activity against U373MG cells after 72 hrs by MTT assay; type: functional, cell-based, Homo sapiens, U-373MG ATCC; settings: u-373mg atcc; how it was run: as §1
[15] = tested on: Mus musculus; assay: Hematotoxicity in B6D2F1 mouse assessed as RBC count at 10 mg/kg, iv; type: organism-based; design: dose 10 mg/kg; settings: in vivo
[16] = tested on: L1210; assay: Antitumor activity in L1210 cells xenografted B6D2F1 mouse at 2.5 mg/kg, ip relative to control; type: functional; settings: route intraperitoneal; how it was run: as §2
[17] = tested on: L1210; assay: Antitumor activity in L1210 cells xenografted B6D2F1 mouse at 10 mg/kg, ip relative to control; type: functional; settings: route intraperitoneal; how it was run: as §2
[18] = tested on: A549; assay: Antiproliferative activity against A549 cells after 72 hrs by MTT assay; type: functional, cell-based, Homo sapiens; settings: a549; how it was run: as §1
[19] = tested on: HCT-15; assay: Antiproliferative activity against HCT15 cells after 72 hrs by MTT assay; type: functional, cell-based, Homo sapiens; settings: hct-15; how it was run: as §1
[20] = tested on: Mus musculus; assay: Hematotoxicity in B6D2F1 mouse assessed as RBC count at 10 mg/kg, po; type: organism-based; design: dose 10 mg/kg, route oral; settings: in vivo
[21] = tested on: Mus musculus; assay: Hematotoxicity in B6D2F1 mouse assessed as RBC count at 20 mg/kg, po; type: organism-based; design: dose 20 mg/kg, route oral; settings: in vivo
[22] = tested on: Mus musculus; assay: Hematotoxicity in B6D2F1 mouse assessed as platelet count at 5 mg/kg, iv; type: organism-based; design: dose 5 mg/kg, route intravenous; settings: in vivo
[23] = tested on: L1210; assay: Antitumor activity in L1210 cells xenografted B6D2F1 mouse at 40 mg/kg, ip relative to control; type: functional; settings: route intraperitoneal; how it was run: as §2
[24] = tested on: Mus musculus; assay: Hematotoxicity in B6D2F1 mouse assessed as platelet count at 5 mg/kg, po; type: organism-based; design: dose 5 mg/kg, route oral; settings: in vivo
[25] = tested on: Mus musculus; assay: Hematotoxicity in B6D2F1 mouse assessed as WBC count at 10 mg/kg, po; type: organism-based; design: dose 10 mg/kg, route oral; settings: in vivo
[26] = tested on: Mus musculus; assay: Hematotoxicity in B6D2F1 mouse assessed as WBC count at 20 mg/kg, po; type: organism-based; design: dose 20 mg/kg, route oral; settings: in vivo
[27] = tested on: Mus musculus; assay: Hematotoxicity in B6D2F1 mouse assessed as WBC count at 10 mg/kg, iv; type: organism-based; design: dose 10 mg/kg, route intravenous; settings: in vivo
[28] = tested on: Mus musculus; assay: Hematotoxicity in B6D2F1 mouse assessed as WBC count at 5 mg/kg, po; type: organism-based; design: dose 5 mg/kg, route oral; settings: in vivo
[29] = tested on: Mus musculus; assay: Hematotoxicity in B6D2F1 mouse assessed as RBC count at 5 mg/kg, iv; type: organism-based; design: dose 5 mg/kg, route intravenous; settings: in vivo

With `CN(C)CCN1C(=O)c2cccc3cc(N)cc(c23)C1=O` [AMONAFIDE] the Activity [1] was 806 10^3 /uL, the Activity [2] was 916 10^3 /uL and the Activity [3] was “Toxic”. For the same compound, the Activity [4] was 390 10^3 /uL, the Activity [5] was 9.82 10^6 /uL and the Activity [6] was 3.33 10^3 /uL. It also gave an MTD [7] of 40 mg/kg, an Activity [8] of 143% and an IC50 [9] of 2.7 µM. For the same compound, the IC50 [10] was 3.9 µM, the Activity [11] was 121% and the IC50 [12] was 5.8 µM. The Activity [13] was 140%, the IC50 [14] was 3.5 µM and the Activity [15] was 9.54 10^6 /uL. The Activity [16] was 109%, the Activity [17] was 122% and the IC50 [18] was 3.8 µM. For the same compound, the IC50 [19] was 5.2 µM, the Activity [20] was 10.05 10^6 /uL and the Activity [21] was 9.54 10^6 /uL. For the same compound, the Activity [22] was 461 10^3 /uL, the Activity [23] was 49% and the Activity [24] was 892 10^3 /uL. For the same compound, the Activity [25] was 3.06 10^3 /uL, the Activity [26] was 2.93 10^3 /uL and the Activity [27] was 3.07 10^3 /uL. For the same compound, the Activity [28] was 3.26 10^3 /uL and the Activity [29] was 8.59 10^6 /uL.
